In general, IC50 refers to the concentration that inhibits the measured activity by half. Read a high IC50 as weaker potency. Broadly, the Ki is the dissociation constant of the complex between target and ligand, obtained from inhibition or displacement. A high value points to a looser hold on the target. As usually defined, the half-life is how long it takes for the measured level to halve. A word on the Tmax: it is the time from dosing to the highest level. By Cmax is commonly meant the peak of the concentration-time curve. A word on the bioavailability: it is the share of a dose that reaches the circulation, judged against a reference dose that is usually intravenous. By clearance is commonly meant the rate of elimination divided by the concentration. A higher clearance goes with efficient removal.

The target in series [1] is T1, Capsid scaffolding protein (Human cytomegalovirus (strain AD169) (HHV-5) (Human herpesvirus 5), UniProt P16753).
T1 sequence (P16753 whole entry): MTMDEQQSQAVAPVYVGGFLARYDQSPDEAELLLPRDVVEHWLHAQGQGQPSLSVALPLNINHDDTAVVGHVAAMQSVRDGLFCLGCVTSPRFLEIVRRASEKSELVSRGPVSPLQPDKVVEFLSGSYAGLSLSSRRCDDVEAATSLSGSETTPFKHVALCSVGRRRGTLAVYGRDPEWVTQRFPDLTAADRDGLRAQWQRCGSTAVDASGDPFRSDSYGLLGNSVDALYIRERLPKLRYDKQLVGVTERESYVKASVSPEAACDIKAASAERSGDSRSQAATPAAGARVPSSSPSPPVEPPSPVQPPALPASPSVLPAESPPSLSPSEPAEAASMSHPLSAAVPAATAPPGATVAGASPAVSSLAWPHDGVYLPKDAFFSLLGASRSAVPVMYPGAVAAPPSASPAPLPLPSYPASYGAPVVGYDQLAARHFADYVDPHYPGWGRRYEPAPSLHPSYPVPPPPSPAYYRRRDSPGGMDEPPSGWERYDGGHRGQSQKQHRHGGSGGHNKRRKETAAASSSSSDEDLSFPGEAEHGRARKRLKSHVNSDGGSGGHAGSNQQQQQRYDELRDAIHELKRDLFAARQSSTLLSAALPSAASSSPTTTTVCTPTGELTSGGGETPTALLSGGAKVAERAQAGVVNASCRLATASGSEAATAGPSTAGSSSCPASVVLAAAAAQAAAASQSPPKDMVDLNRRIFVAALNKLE
Nature of the series: Inhibition of human cytomegalovirus protease in HCMV pNA assay. More on the design: species or system Human herpesvirus 5 strain AD169.

Series [2] deals with Human betaherpesvirus 5. Nature of the series: Concentration required to inhibit human cytomegalovirus HCMV-AD169 in antiviralplaque reduction assay. The class given is functional, organism-based. On the technique in general: Plaque reduction counts the foci of infection that form in a cell layer.
The target in series [3] is T1, Capsid scaffolding protein. Nature of the series: Potency against human cytomegalovirus protease in HCMV pNA assay. More on the design: species or system Human herpesvirus 5 strain AD169.
A short description of series [4]: Compound was tested for its stability in human plasma. The class given is ADME, organism-based.
In another series the test system is Vero. Nature of the series: Growth inhibition of cytomegalovirus in Vero cells. The class given is functional, Human betaherpesvirus 5.
For series [5], the system named is Human betaherpesvirus 5. The experiment in a line: Concentration required to inhibit human cytomegalovirus HCMV-AD169 in ELISA assay. In general terms: In an ELISA, binding on a coated surface is turned into a signal by an enzyme label.
Series [6] deals with T2, Prothrombin (Homo sapiens, UniProt P00734). The experiment in a line: Concentration of compound required to inhibit thrombin.
In series [7] the target is T3, Acetylcholinesterase (Homo sapiens, UniProt P22303). The experiment in a line: Concentration of compound required to inhibit Acetylcholinesterase.
T3 sequence (P22303 whole entry): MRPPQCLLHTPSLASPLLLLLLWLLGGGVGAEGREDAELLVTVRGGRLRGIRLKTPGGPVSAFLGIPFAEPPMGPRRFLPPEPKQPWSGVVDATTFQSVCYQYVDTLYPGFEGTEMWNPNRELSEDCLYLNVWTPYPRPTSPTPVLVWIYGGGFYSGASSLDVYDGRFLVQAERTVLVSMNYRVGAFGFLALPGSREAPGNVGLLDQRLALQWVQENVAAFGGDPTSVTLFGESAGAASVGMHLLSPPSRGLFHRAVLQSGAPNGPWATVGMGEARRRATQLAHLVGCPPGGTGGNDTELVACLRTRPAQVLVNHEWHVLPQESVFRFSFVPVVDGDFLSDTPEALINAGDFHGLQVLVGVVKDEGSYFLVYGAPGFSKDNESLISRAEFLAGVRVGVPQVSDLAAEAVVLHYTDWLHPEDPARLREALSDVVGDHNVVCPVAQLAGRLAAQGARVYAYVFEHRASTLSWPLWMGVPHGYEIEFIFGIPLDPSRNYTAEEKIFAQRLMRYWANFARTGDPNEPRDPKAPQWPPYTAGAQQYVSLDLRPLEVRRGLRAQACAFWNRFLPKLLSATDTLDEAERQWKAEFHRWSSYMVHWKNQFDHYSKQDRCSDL
Series [8] is described as follows: Concentration of compound required to inhibit elastase.
Series [9] has as its system Human betaherpesvirus 5. The experiment in a line: Concentration required to inhibit human cytomegalovirus HCMV-AD169 in ELISA assay. The source holds these as a separate data set.
Series [10] is described as follows: T 1/2 in dog. Type of series: ADME, organism-based, Canis lupus familiaris. Conditions: in vivo. The method in brief:
(§1)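 Dog pharmacokinetics after intravenous administration, with plasma clearance, volume of distribution and half-life derived from plasma drug levels.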

Series [11] is described as follows: T max in guinea pig. Type of series: ADME, organism-based, Cavia porcellus. The following applies: in vivo.
A short description of series [12]: Concentration required to inhibit elastase.
Series [13] in a line: T max in dog. Type of series: ADME, organism-based, Canis lupus familiaris. The following applies: in vivo.
Series [14] can be described thus: Steady state distribution value in guinea pig. The class given is ADME, organism-based, Cavia porcellus. The following applies: in vivo, read-out: Vdss. The gist of the method: (§2)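 Guinea-pig pharmacokinetics after intravenous dosing, with plasma clearance, volume of distribution and half-life. Drug levels were also measured in brain and vitreous humor.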
Series [15] in a line: C max in dog. The class given is ADME, organism-based, Canis lupus familiaris. Conditions: in vivo.
For series [16], the species on record is Canis familiaris. The experiment in a line: AUC 0-inf in dog. Conditions: in vivo. Type of series: ADME, organism-based, Canis lupus familiaris, Plasma. Also noted: time infinity.
The species entered for series [17] is Cavia porcellus. The experiment in a line: AUC 0-inf in guinea pig. The class given is ADME, organism-based, Plasma. Also noted: time infinity. Conditions: in vivo.
Series [18] concerns the target T2, Prothrombin. The experiment in a line: Concentration required to inhibit thrombin.
Series [19] is described as follows: Bioavailability in dog. The class given is ADME, organism-based, Canis lupus familiaris. The following applies: in vivo. The method in brief:
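Oral bioavailability in dog, set against intravenous administration in the same study.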

A short description of series [20]: C max in guinea pig. The following applies: in vivo. The class given is ADME, organism-based, Cavia porcellus.
Series [21] can be described thus: Steady state distribution value in dog. The class given is ADME, organism-based, Canis lupus familiaris. Conditions: in vivo, read-out: Vdss. The gist of the method: as §1
For series [22], the species on record is Cavia porcellus. Nature of the series: AUC 0-t in guinea pig. Type of series: ADME, organism-based, Plasma. Conditions: in vivo.
Series [23] can be described thus: Clearance value in dog. The class given is ADME, organism-based, Canis lupus familiaris. Conditions: in vivo. The gist of the method: as §1
For series [24], the species on record is Canis familiaris. Nature of the series: AUC 0-t in dog. The class given is ADME, organism-based, Canis lupus familiaris, Plasma. The following applies: in vivo.
Series [25] can be described thus: Clearance value in guinea pig. Type of series: ADME, organism-based, Cavia porcellus. The following applies: in vivo. The method in brief:
as §2

In series [26] the target is T3, Acetylcholinesterase. The experiment in a line: Concentration required to inhibit Acetylcholinesterase.
The nature of series [27]: T 1/2 in guinea pig. Conditions: in vivo. Type of series: ADME, organism-based, Cavia porcellus. The method in brief: as §2

As to `CC(C)c1ccc(NC(=O)N2CCC[C@H]2C(=O)N2CC[C@H]3[C@H]2[C@H](C)C(=O)N3c2nc3ccc([N+](=O)[O-])cc3s2)cc1`, the IC50 in [1] stood at 0.39 µM; in the series on Human betaherpesvirus 5 [2], 8.7 µM. Further, the Ki in series [3] is 0.025 µM. The half-life in series [4] is 24 h. The molecule also gave a CCID50 in the series with Vero of 128 µM.

Regarding `CC(C)c1ccc(NC(=O)N2CCC[C@H]2C(=O)N2CC[C@H]3[C@H]2[C@H](C)C(=O)N3c2nc3ccc(CO)cc3s2)cc1`, the IC50 in series [1] is 0.31 µM; in the series with Human betaherpesvirus 5 [5], 0.52 µM. The same molecule gave a Ki in series [3] of 0.04 µM. In addition, the half-life in series [4] is > 20 h. Further, the CCID50 with Vero was 125 µM.

`CC(C)c1ccc(NC(=O)N2CCC[C@H]2C(=O)N2CC[C@H]3[C@H]2[C@H](C)C(=O)N3C(=O)[C@@H]2[C@H](C)[C@@H]2C)cc1`: the IC50 in [1] is 0.3 µM; against Prothrombin [6], > 200 µM; at Acetylcholinesterase [7], > 100 µM; in [8] it was > 10 µM; in the series with Human betaherpesvirus 5 [9] it was 10 µM. This molecule also returned a Ki in [3] of 0.016 µM. Also, the half-life in series [4] was 6 h. Also, the CCID50 in the series on Vero came out at 219 µM.

Turning to `CC(C)c1ccc(NC(=O)N2CCC[C@H]2C(=O)N2CC[C@H]3[C@H]2[C@H](C)C(=O)N3c2nc3ccccc3s2)cc1`, the results for the half-life in series [10], in series [4] and in [27] were 1.5 h, > 24 h and 1 h, respectively. The Tmax in series [11] and in series [13] was 4.8 min in each case. Moreover, the IC50 in series [12] was > 10 µM; in series [1], 0.18 µM; against Prothrombin [18], > 200 µM; in the series with Human betaherpesvirus 5 [2], 5 µM; against Acetylcholinesterase [26], > 100 µM. In addition, the Vd in series [14] amounted to 1.6 L/kg; in series [21], 0.8 L/kg. Moreover, the values for the Cmax in [15] and in series [20] were 5480 ng/mL and 32000 ng/mL, respectively. Moreover, the “AUC 0-infinity” value in the series listed under Canis familiaris [16] is 9750 ng/mL/h; in the series listed under Cavia porcellus [17] it was 2230 ng/mL/h. This molecule gave a Ki in [3] of 0.01 µM. Also, the CCID50 in the series with Vero was >500 µM. The same molecule registered a bioavailability in series [19] of 29%. Besides, the “AUC 0-t” value in the series filed under Cavia porcellus [22] came to 2210 ng/mL/h; in the series listed under Canis familiaris [24], 9660 ng/mL/h. The clearance in [23] was found to be 8 mL/min/kg; in series [25] it was 60 mL/min/kg.

`CC(C)c1ccc(NC(=O)N2CCC[C@H]2C(=O)N2CC[C@H]3[C@H]2[C@H](C)C(=O)N3C(=O)C2CC2)cc1`: the IC50 in [1] came out at 0.2 µM; in the series on Human betaherpesvirus 5 [5] it was 31 µM. In series [3], the Ki was 0.002 µM. For the same molecule, the half-life in series [4] was 0.5 h. Also, the CCID50 in the series with Vero was 274 µM.

As to `CCOC(=O)c1ccc2nc(N3C(=O)[C@@H](C)[C@@H]4[C@@H]3CCN4C(=O)[C@@H]3CCCN3C(=O)Nc3ccc(C(C)C)cc3)sc2c1`, the IC50 in series [1] is 0.35 µM; in the series on Human betaherpesvirus 5 [5], 5.1 µM. This molecule registered a Ki in series [3] of 0.0074 µM. Further, the half-life in [4] is 9 h. In addition, in the series on Vero, the CCID50 was >500 µM.

Regarding `CC(C)c1ccc(NC(=O)N2CCC[C@H]2C(=O)N2CC[C@H]3[C@H]2[C@H](C)C(=O)N3c2nc3cccnc3s2)cc1`, the values for the IC50 (in [1]; in the series with Human betaherpesvirus 5 [5]) were 0.29 µM and 3.6 µM, respectively. For the same molecule, in [3], the affinity, expressed as Ki, was 0.021 µM. Further, the half-life in series [4] was 8 h. The CCID50 in the series with Vero was <31 µM.

For the molecule `CC(C)c1ccc(NC(=O)N2CCC[C@H]2C(=O)N2CC[C@H]3[C@H]2[C@H](C)C(=O)N3c2nccs2)cc1`, the IC50 in series [1] was 1.5 µM; with Human betaherpesvirus 5 [2], > 30 µM. Moreover, the affinity in series [3], expressed as Ki, was 0.446 µM. The half-life in series [4] is > 24 h. In the series with Vero, the CCID50 came out at 280 µM.

Take `CC(C)c1ccc(NC(=O)N2CCC[C@H]2C(=O)N2CC[C@H]3[C@H]2[C@H](C)C(=O)N3C(=O)C2C(C)(C)C2(C)C)cc1`: the IC50 in [1] was > 20 µM; in the series on Human betaherpesvirus 5 [2], > 35 µM. The same molecule showed a half-life in series [4] of 16 h. For the same molecule, the CCID50 in the series on Vero is 38 µM.

Regarding `CC(C)c1ccc(NC(=O)N2CCC[C@H]2C(=O)N2CC[C@H]3[C@H]2[C@H](C)C(=O)N3c2nc3ccc(OC(F)(F)F)cc3s2)cc1`, the results for the IC50 (in series [1]; in the series with Human betaherpesvirus 5 [5]) were 0.46 µM and 5.3 µM, respectively. This molecule also had a Ki in [3] of 0.02 µM. For the same molecule, the half-life in series [4] was 11 h. In addition, the CCID50 in the series with Vero is >500 µM.
